Screening data (PubChem)
Sampled rows, rich in hits. Any-hit rate of the full collection: about 5.9%.
T cruzi growth-1 – T. cruzi proliferation inhibition; T. cruzi beta-gal in NIH3T3, GalScreen luminescence, 90 h; inhibition, % at 8.34 µM; 77,000 tested, 5.9% active;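 active = mean inhibition above about 93%, with at least 55% of replicates each passing it, limit read from the data, passing the limit was not always enough; inconclusive = only one of those two conditions holds; inactive = neither condition holds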
IDH1 mut inh – inhibitors of human IDH1 R132H; IDH1 R132H reductase, diaphorase/resazurin fluorescence, 60 min; inhibition, % at 10 µM; 70,000 tested, 0.18% active; AID 624101; in the data active = inhibition above about 34%; inconclusive = no clear call, values can overlap the other calls; inactive = below about 11%
Target sequence (O75874 whole entry R132H): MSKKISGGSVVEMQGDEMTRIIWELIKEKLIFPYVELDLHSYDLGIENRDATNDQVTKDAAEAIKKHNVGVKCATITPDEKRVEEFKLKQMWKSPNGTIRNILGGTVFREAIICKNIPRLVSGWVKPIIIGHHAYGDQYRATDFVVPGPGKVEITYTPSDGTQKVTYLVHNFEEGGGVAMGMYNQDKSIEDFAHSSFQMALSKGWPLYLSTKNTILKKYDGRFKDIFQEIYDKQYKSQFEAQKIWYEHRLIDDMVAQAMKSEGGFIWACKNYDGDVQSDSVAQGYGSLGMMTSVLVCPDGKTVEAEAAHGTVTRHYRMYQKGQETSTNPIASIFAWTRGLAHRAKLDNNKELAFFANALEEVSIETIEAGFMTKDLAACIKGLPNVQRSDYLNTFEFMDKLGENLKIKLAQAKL
KDM4C inh – blocks human GASC-1 (KDM4C) demethylase activity. Q9H3R0. GST-KDM4C 2-372, H3K9me3 peptide, LANCE TR-FRET. inhibition, % at 12.5 µM. 96,000 tested, 0.15% active. AID 720574;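 active = mean replicate inhibition above about 25%, with at least 55% of replicates also reaching it, limit read from the data, passing the limit was not always enough; inconclusive = only one of those two conditions met; inactive = neither condition met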
Target sequence (Q9H3R0 2-372 limits assumed): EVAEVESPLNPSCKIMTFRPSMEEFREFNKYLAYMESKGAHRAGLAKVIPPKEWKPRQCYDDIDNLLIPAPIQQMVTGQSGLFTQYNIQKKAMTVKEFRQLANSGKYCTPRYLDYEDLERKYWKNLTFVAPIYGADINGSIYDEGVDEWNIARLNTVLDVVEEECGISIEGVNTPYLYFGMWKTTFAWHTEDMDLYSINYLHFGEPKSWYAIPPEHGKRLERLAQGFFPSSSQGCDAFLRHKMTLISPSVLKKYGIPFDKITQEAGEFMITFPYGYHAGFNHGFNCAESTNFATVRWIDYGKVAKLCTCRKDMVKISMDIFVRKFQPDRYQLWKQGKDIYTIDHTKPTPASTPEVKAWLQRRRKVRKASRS
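Test system: N-terminal GST-fused human GASC-1 (KDM4C) fragment, residues 2-372; quantity: GASC-1 enzyme at 10 nM final in reaction; dosing: single dose; schedule: 30 min demethylation and 1 h detection at room temperature; signal: LANCE TR-FRET, excitation 340 nm, emissions 618 and 671 nm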
Pf Dd2 growth – inhibitors of Plasmodium falciparum Dd2 growth. 94,000 tested, 2.3% active. P. falciparum Dd2 growth, SYBR Green, 72 h; stronger effect = lower value. activity change, % at 10 µM; in the data active = activity change below about -80%; inconclusive = no clear call, values can overlap the other calls
T cruzi growth-2 – Trypanosoma cruzi proliferation inhibition; shares compounds with T cruzi growth-1; T. cruzi beta-gal in NIH3T3, GalScreen luminescence, 90 h; inhibition, % at 8.35 µM; 5,600 tested, 72% active; AID 651739;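 active = mean replicate inhibition above about 95% and at least 55% of replicates individually reaching it, limit read from the data; inconclusive = only one of the two criteria is met; inactive = neither criterion is met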
T cruzi growth-3 – blocks T. cruzi growth in NIH3T3 host cells | shares compounds with T cruzi growth-1 | T. cruzi beta-gal in NIH3T3, GalScreen luminescence, 90 h | inhibition, % at 2.09 µM | 5,600 tested, 21% active | AID 651740;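 active = mean inhibition above about 95%, with at least 55% of replicates also reaching it, limit read from the data; inconclusive = meets just one of the two conditions; inactive = meets neither condition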
3T3 cytotox – kills mouse NIH/3T3 fibroblasts; shares compounds with T cruzi growth-1; NIH/3T3 viability, CellTiter-Glo ATP luminescence, 90 h; cytotoxicity (signal decrease), % at 8.35 µM; 5,600 tested, 14% active; AID 651742;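 active = mean signal decrease across replicates above about 35% based on untreated-well scatter, with enough replicates individually passing, limit read from the data; inconclusive = no rule stated though some were filed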
NIH3T3 tox 2 – NIH/3T3 (mouse) viability loss; NIH/3T3 viability, CellTiter-Glo ATP luminescence, 90 h; 5,600 tested, 56% active; shares compounds with T cruzi growth-1; inhibition, % at 24.9 µM;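 active = mean loss of cell viability signal at or above a set limit, and enough replicates individually reaching it; inconclusive = meets only the mean limit or only the replicate share; inactive = meets neither condition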
Of the large screens only hits and unclear results are named; the others gave an inactive call (follow-up assays come after a bar, where shown).

O=C(CC1CC1)Nc1ccc2c(c1)[C@@H]1C[C@@H](CC(=O)N3CCOCC3)O[C@H](CO)[C@@H]1O2	none
N#C[C@H]1[C@@H](c2ccccc2-c2ccc(F)cc2)[C@@H](CO)N1C(=O)NC1CCCCC1	none (no result: T cruzi growth-1, IDH1 mut inh)
CNC[C@H]1Oc2cc(C#CCC3CCCC3)ccc2S(=O)(=O)N([C@H](C)CO)C[C@H]1C	T cruzi growth-1 inconclusive | T cruzi growth-2 98 | T cruzi growth-3 inactive | 3T3 cytotox inconclusive | NIH3T3 tox 2 106
COc1ccc(NC(=O)Nc2ccc3c(c2)C(=O)N([C@@H](C)CO)C[C@@H](C)[C@H](CN(C)C(=O)Nc2ccc(C(F)(F)F)cc2)OCCCC[C@@H](C)O3)cc1	T cruzi growth-1 114.3 | T cruzi growth-2 108.8 | T cruzi growth-3 109.4 | 3T3 cytotox inactive | NIH3T3 tox 2 inactive
C[C@@H]1CN([C@H](C)CO)S(=O)(=O)c2ccc(C3=CCCC3)cc2O[C@H]1CN(C)CC1CCCC1	T cruzi growth-1 105 | T cruzi growth-2 inactive | T cruzi growth-3 inactive | 3T3 cytotox 59 | NIH3T3 tox 2 105
C[C@@H]1CN([C@@H](C)CO)C(=O)c2cc(NC(=O)Nc3ccc(C(F)(F)F)cc3)ccc2O[C@@H](C)CCCCO[C@@H]1CN(C)C(=O)C1CCCCC1	none
C[C@@H]1CN([C@@H](C)CO)S(=O)(=O)c2ccc(-c3ccccc3F)cc2O[C@@H]1CN(C)S(C)(=O)=O	none
C[C@@H]1CCCCO[C@H](CN(C)S(=O)(=O)c2ccc(F)cc2)[C@@H](C)CN([C@H](C)CO)C(=O)c2cc(NC(=O)Nc3ccc(F)cc3)ccc2O1	none
O=S(=O)(c1ccc(F)cc1)N1C[C@@H]2[C@H](c3ccccc31)[C@H](CO)N2Cc1ccc2c(c1)OCO2	T cruzi growth-1 100.8 (no result: IDH1 mut inh) | T cruzi growth-2 106.9 | T cruzi growth-3 inactive | 3T3 cytotox inactive | NIH3T3 tox 2 inactive
COc1ccc(NC(=O)Nc2ccc3c(c2)[C@H]2C[C@H](CC(=O)NCCc4ccccc4)O[C@@H](CO)[C@H]2O3)cc1	T cruzi growth-1 148 | T cruzi growth-2 105 | T cruzi growth-3 inactive | 3T3 cytotox inactive | NIH3T3 tox 2 inactive
C[C@@H]1CN([C@@H](C)CO)S(=O)(=O)c2ccc(C#Cc3ccccn3)cc2O[C@@H]1CN(C)Cc1cccc(F)c1	T cruzi growth-1 119 | T cruzi growth-2 108 | T cruzi growth-3 inconclusive | 3T3 cytotox inactive | NIH3T3 tox 2 inactive
COc1ccc(S(=O)(=O)Nc2ccc3c(c2)C(=O)N([C@H](C)CO)C[C@H](C)[C@@H](CN(C)S(=O)(=O)c2ccc(C)cc2)O3)cc1	none
COCCN(C[C@@H]1[C@@H](c2ccccc2)[C@H](CO)N1C(C)=O)C(=O)c1ccccc1	none (no result: IDH1 mut inh)
Cc1ccc(S(=O)(=O)Nc2ccc3c(c2)C(=O)N([C@@H](C)CO)C[C@@H](C)[C@@H](CN(C)Cc2ccc4c(c2)OCO4)OCCCC[C@H](C)O3)cc1	T cruzi growth-1 inconclusive (no result: IDH1 mut inh) | T cruzi growth-2 inactive | T cruzi growth-3 inconclusive | 3T3 cytotox 60.6 | NIH3T3 tox 2 104.2
O=C(C[C@H]1CC[C@@H]2[C@H](COC[C@@H](O)CN2C(=O)Nc2ccc(Cl)c(Cl)c2)O1)NCc1ccc(Cl)c(Cl)c1	T cruzi growth-1 98.3 (no result: IDH1 mut inh) | T cruzi growth-2 inactive | T cruzi growth-3 101.6 | 3T3 cytotox inactive | NIH3T3 tox 2 106.3
O=[N+]([O-])c1ccc(CSc2nnc(-c3cnccn3)n2-c2ccccc2)cc1	none (no result: T cruzi growth-1, KDM4C inh, Pf Dd2 growth)
COc1ccccc1-c1cnc2c(c1)C(=O)N([C@@H](C)CO)C[C@H](C)[C@@H](CN(C)Cc1ccc(C(=O)O)cc1)O2	none
CC(=O)N1CCCCN2[C@H](CO)[C@@H](c3ccc(-c4cccc(C)c4)cc3)[C@H]2C1	none (no result: IDH1 mut inh)
N#C[C@H]1[C@H](c2ccc(C#CC3CC3)cc2)[C@@H](CO)N1C(=O)c1cccc(F)c1	T cruzi growth-1 inconclusive (no result: IDH1 mut inh) | T cruzi growth-2 97.3 | T cruzi growth-3 100.8 | 3T3 cytotox inactive | NIH3T3 tox 2 inactive
CCCC#Cc1ccc([C@@H]2[C@H]3CN(C(=O)Nc4cccc(F)c4)CC(=O)N3[C@H]2CO)cc1	none (no result: T cruzi growth-1, IDH1 mut inh)
N#C[C@H]1[C@H](c2ccc(C#Cc3cccc(F)c3)cc2)[C@@H](CO)N1C(=O)C1CCC1	T cruzi growth-1 97 (no result: IDH1 mut inh) | T cruzi growth-2 97 | T cruzi growth-3 109 | 3T3 cytotox inactive | NIH3T3 tox 2 inactive
N#C[C@@H]1[C@H](c2ccc(C#CCC3CCCC3)cc2)[C@@H](CO)N1C(=O)c1ccccn1	T cruzi growth-1 100 (no result: IDH1 mut inh) | T cruzi growth-2 99 | T cruzi growth-3 109 | 3T3 cytotox inactive | NIH3T3 tox 2 107
COCC(=O)N1[C@@H](C#N)[C@@H](c2ccc(C#Cc3ccccc3F)cc2)[C@@H]1CO	T cruzi growth-1 106 (no result: IDH1 mut inh) | T cruzi growth-2 inactive | T cruzi growth-3 inactive | 3T3 cytotox inactive | NIH3T3 tox 2 94
Cc1ccc(S(=O)(=O)N(C)C[C@@H]2OCCCC[C@H](C)Oc3ccc(NS(=O)(=O)c4ccc(F)cc4)cc3C(=O)N([C@H](C)CO)C[C@H]2C)cc1	T cruzi growth-1 107.0 | T cruzi growth-2 107.5 | T cruzi growth-3 inactive | 3T3 cytotox inactive | NIH3T3 tox 2 55.1
COCC(=O)N(C)C[C@H]1[C@H](c2ccc(-c3cccnc3)cc2)[C@H](CO)N1C(C)=O	T cruzi growth-1 101 (no result: IDH1 mut inh) | T cruzi growth-2 inactive | T cruzi growth-3 inactive | 3T3 cytotox inactive | NIH3T3 tox 2 inactive
C[C@H]1CN([C@@H](C)CO)C(=O)CCCn2cc(nn2)CO[C@H]1CN(C)Cc1ccc(Cl)c(Cl)c1	none
N#C[C@@H]1[C@@H](c2ccc(C#Cc3cccc(F)c3)cc2)[C@@H](CO)N1C(=O)C1CC1	none (no result: IDH1 mut inh)
OC[C@@H]1[C@@H](c2ccc(/C=C/c3ccccc3)cc2)[C@H]2CN(Cc3ccncc3)CCCCN12	T cruzi growth-1 97 (no result: IDH1 mut inh) | T cruzi growth-2 105 | T cruzi growth-3 inactive | 3T3 cytotox 46 | NIH3T3 tox 2 102
COc1ccc(S(=O)(=O)N(C)C[C@@H]2Oc3ccc(NC(=O)Cc4cn(C)c5ccccc45)cc3C(=O)N([C@H](C)CO)C[C@@H]2C)cc1	T cruzi growth-1 101, Pf Dd2 growth -85 | T cruzi growth-2 97 | T cruzi growth-3 inactive | 3T3 cytotox inactive | NIH3T3 tox 2 63
COc1cccc(S(=O)(=O)N[C@@H]2CC[C@@H](CCn3cc(-c4ccccc4OC)nn3)O[C@H]2CO)c1	none
